Reference: PubChem BioAssay
Results filed as inconclusive are left out.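 The calls were made as follows, unless noted: active = cell viability at or below a set limit in both duplicate runs, the limit being the all-compound median minus 4 SD (cut at about 23% in these data, passing the limit was not always enough); inconclusive = no clear call, values can overlap the other calls; inactive = the rest.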

Key:
[1] = OD615 S. cerevisiae growth inhibition, permissive medium, pilot counter-assay, permissive growth control for S. cerevisiae lifespan shortening project (AID 705;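 active = growth inhibition above 25% in both replicates, a cutoff set 3 SD above the mean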); conditions: OD615, 24 h, at 10 µM, hits give high values
Procedure, shortened: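 System: S. cerevisiae with engineered DeaD lifespan system / Measured by: absorbance (optical density) at 615 nm / Read-out: reduction in yeast growth (OD615) / Times: 4 h cell pre-growth, 24 h exposure at 30 °C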

[2] = Restrictive medium S. cerevisiae growth inhibition, OD615, pilot screen of yeast lifespan reduction project, restrictive growth control (AID 706;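 active = growth inhibition above a set limit, 3 SD over mean compound inhibition, in both replicates, cut at about 43% in these data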;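 also: modified DeaD lifespan yeast strain shifted to restrictive glucose medium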); conditions: OD615, 48 h, at 10 µM, hits give high values
Procedure, shortened: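 System: Engineered S. cerevisiae DeaD strain | Buffer or medium: Glucose-based CSMM-D restrictive medium | Schedule: 4 h pre-incubation, 48 h exposure at 30 °C | Technique: Optical density at 615 nm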

[3] = viability gain of MRP-1-high H69AR cells under doxorubicin, pilot screen, MRP-1 activator project, CellTiter-Glo, duplicate (AID 807;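 active = viability increase at or above a cutoff of the median across tested compounds plus 3 SD, cut at about 8.5% in these data, passing the limit was not always enough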;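 also: compound pretreatment 18-22 h then 72 h combined with doxorubicin; 0% = doxorubicin alone and 100% = vehicle without doxorubicin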); conditions: H69AR viability with doxorubicin, CellTiter-Glo luminescence; at 10 µM; hits give high values
[4] = growth suppression of beta-catenin knockout HCT116, pilot screen, human colon tumor cells (AID 823); conditions: CellTiter-Glo, 60 h, at 10 µM, hits give low values;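 also: 0% = wells killed by 20 µM Hyamine and 100% = untreated DMSO cell wells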
[5] = growth suppression of PTEN-deleted HCT116, pilot screen, cell-based, HCT116 clonal line, CellTiter-Glo (AID 824;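 active = viability at or below 27.92% in each of two runs, the all-compound median minus 4 SD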;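 also: 0% = 20 µM Hyamine control and 100% = vehicle cell control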); conditions: 60 h, at 10 µM, hits give low values
[6] = inhibitors of the yeast RAM network, pilot screen, dse1pr::URA3 reporter, 5-FOA selection (AID 869;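 active = inhibition over a set limit, the all-compound mean plus 3 SD, in both replicate runs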;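 also: 0% = DMSO wells with no growth and 100% = 10 µM 1-NA-PP1 with full growth; RAM network block rescues cells from 5-FOA so hits raise OD615 growth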); conditions: S. cerevisiae dse1pr::URA3 5-FOA growth, OD615, 2 d; at 10 µM; hits give high values; strain carries analog-sensitive mutant Cbk1 kinase
[7] = RAM signaling pathway blockade in yeast – S. cerevisiae, Pdr1DBD-CYC8 efflux-inhibited sensitized strain, primary screen (AID 1298;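 active = RAM network inhibition above 8.4% in each of two replicates, 3 SD over the compound average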;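 also: 0% = DMSO untreated cells without growth and 100% = 10 µM 1-NA-PP1 full growth; higher means more yeast growth rescued from 5-FOA killing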); conditions: S. cerevisiae cbk1-as DSE1-URA3 strain, 5-FOA growth OD615, 2 d; at 50 µM; hits give high values

CCOC(=O)c1nnc2cc(-c3ccccc3)nn2c1C
inactive: growth inhibition [1] 3.76% | growth inhibition [2] 16% | viability increase [3] 0.86% | viability [4] 93.6% | viability [5] 95.3% | inhibition [6] 1.5% | RAM network inhibition [7] 0.86%

Fc1ccccc1COc1cccc(/C=N/n2cnnc2)c1
inactive: growth inhibition [1] 2.62% | growth inhibition [2] 11.6% | viability increase [3] 0.12% | viability [4] 96.2% | viability [5] 84.9% | inhibition [6] 0.35% | RAM network inhibition [7] 0.15%

CC(=O)c1cccc(NC(=O)C2CCCC2)c1
inactive: growth inhibition [1] -9.02% | growth inhibition [2] -23.5% | viability increase [3] -0.26% | viability [4] 102% | viability [5] 95.4% | inhibition [6] 1.08% | RAM network inhibition [7] -2.18%

CCOC(=O)c1ccc(NC(=O)NS(=O)(=O)c2ccc(C)cc2)cc1
inactive: growth inhibition [1] -7.83% | growth inhibition [2] -3.95% | viability increase [3] -1.46% | viability [4] 105% | viability [5] 94% | inhibition [6] 3.13% | RAM network inhibition [7] 6.08%

O=C(CSc1nnc(-c2ccccc2Cl)o1)N1CCCCC1
inactive: growth inhibition [1] -8.71% | growth inhibition [2] 7.85% | viability increase [3] 1.04% | viability [4] 95.1% | viability [5] 97.6% | inhibition [6] 0.32% | RAM network inhibition [7] 0.36%

COc1ccc(CNC(=O)CN(c2cc(C)cc(C)c2)S(=O)(=O)c2c(C)noc2C)cc1
inactive: growth inhibition [1] -24.7% | growth inhibition [2] -27.1% | viability increase [3] -4.08% | viability [4] 97.1% | viability [5] 89.2% | inhibition [6] 1.92% | RAM network inhibition [7] 3.21%

O=C1N2CN(C(c3ccccc3)c3ccccc3)CN=C2SC1(CO)CO
inactive: growth inhibition [1] -9.07% | growth inhibition [2] -4.68% | viability increase [3] -2.69% | viability [4] 62.9% | viability [5] 74.8% | inhibition [6] 1.88% | RAM network inhibition [7] 1.39%

COc1cc(S(=O)(=O)NCc2ccc3c(c2)OCO3)ccc1Cl
inactive: growth inhibition [1] -10.5% | growth inhibition [2] -15.1% | viability increase [3] -2.38% | viability [4] 97.3% | viability [5] 95.5% | inhibition [6] 1.69% | RAM network inhibition [7] 0.82%

COc1ccc(OCC(=O)Nc2cccc(C(C)=O)c2)cc1
inactive: growth inhibition [1] 0.595% | growth inhibition [2] 15.9% | viability increase [3] -0.88% | viability [4] 93.9% | viability [5] 94.6% | inhibition [6] 0.74% | RAM network inhibition [7] 2.7%

COc1ccc(S(=O)(=O)N2CCC(C(=O)N3CCc4ccccc4C3)CC2)cc1
inactive: growth inhibition [1] 11.1% | growth inhibition [2] -10.1% | viability increase [3] -5.43% | viability [4] 93.5% | viability [5] 85% | inhibition [6] 0.13% | RAM network inhibition [7] 2.53%

CCOC(=O)C1=C(CS(=O)(=O)c2ccccc2)NC(=O)NC1c1ccccc1OCC (centres undefined)
inactive: growth inhibition [1] -15.1% | growth inhibition [2] -5.42% | viability increase [3] 0.13% | viability [4] 98.7% | viability [5] 101% | inhibition [6] 2.07% | RAM network inhibition [7] -0.04%

CCn1cc(C2=NC(c3ccccc3)CO2)c2ccccc21 (centres undefined)
inactive: growth inhibition [1] -11% | growth inhibition [2] -8.14% | viability increase [3] -4.95% | viability [4] 91.6% | viability [5] 83.3% | inhibition [6] 1.46% | RAM network inhibition [7] 0.69%

CC(=O)Oc1ccc(N2C(=O)CC(N3CCOCC3)C2=O)cc1 (centres undefined)
inactive: growth inhibition [1] 2.42% | growth inhibition [2] 15% | viability increase [3] -0.57% | viability [4] 103% | viability [5] 99.9% | inhibition [6] 0.405% | RAM network inhibition [7] 0.46%

Nc1sc2c(c1C(=O)NC1CCS(=O)(=O)C1)CCCC2 (centres undefined)
inactive: growth inhibition [1] -5.31% | growth inhibition [2] -3.38% | viability increase [3] 0.13% | viability [4] 93.3% | viability [5] 99.1% | inhibition [6] 1.67% | RAM network inhibition [7] 3.3%

CCc1ccccc1NC(=O)c1cc(C2CC2)on1
inactive: growth inhibition [1] -12.1% | growth inhibition [2] 6.47% | viability increase [3] -0.65% | viability [4] 93.2% | viability [5] 91.8% | inhibition [6] 0.045% | RAM network inhibition [7] 3.34%

CCCC(=O)NCCc1cc2ccc(C)c(C)c2[nH]c1=O
inactive: growth inhibition [1] -13% | growth inhibition [2] -25.4% | viability increase [3] -1.61% | viability [4] 103% | viability [5] 97.6% | inhibition [6] 1.91% | RAM network inhibition [7] 4%

CCOC(=O)c1cccc(NC(=O)C2CCC(CNc3c(N4CCOCC4)c(=O)c3=O)CC2)c1 (centres undefined)
inactive: growth inhibition [1] -7.33% | growth inhibition [2] -13.8% | viability increase [3] -2.63% | viability [4] 83.7% | viability [5] 82.4% | inhibition [6] 0.325% | RAM network inhibition [7] 1.31%

O=S(=O)(c1ccccc1)N1CCN(C2CCN(Cc3ccccc3)CC2)CC1
inactive: growth inhibition [1] -10.8% | growth inhibition [2] -0.305% | viability increase [3] -1.86% | viability [4] 90.3% | viability [5] 94.4% | inhibition [6] 0.155% | RAM network inhibition [7] 2.72%

Cc1ccc(S(=O)(=O)NC2OC(=O)C(Cl)=C2Cl)cc1 (centres undefined)
inactive: growth inhibition [1] -17.3% | growth inhibition [2] 10.1% | viability increase [3] -3.7% | viability [4] 86.4% | viability [5] 104% | inhibition [6] 0.495% | RAM network inhibition [7] 2.08%

CNc1nc(SCC(=O)OC)nc(N2CCOCC2)n1
inactive: growth inhibition [1] -11.7% | growth inhibition [2] -14.8% | viability increase [3] -1.78% | viability [4] 93.9% | viability [5] 89.3% | inhibition [6] 1.14% | RAM network inhibition [7] 3.47%

Clc1ccc(C=NC23CN4CN(CN(C4)C2)C3)cc1
inactive: growth inhibition [1] 8.77% | growth inhibition [2] 6.34% | viability increase [3] -1.39% | viability [4] 102% | viability [5] 90.3% | inhibition [6] 1.11% | RAM network inhibition [7] 0.19%

O=C1C=C(N(CCO)CCO)C2(CCCCC2)O1
inactive: growth inhibition [1] -14.1% | growth inhibition [2] -18.7% | viability increase [3] -1.83% | viability [4] 90.1% | viability [5] 96% | inhibition [6] 1.23% | RAM network inhibition [7] 2%

COc1ccc(-c2cc(C(F)(F)F)n3nc(C(=O)N4CCCC4)cc3n2)cc1
inactive: growth inhibition [1] -5.39% | growth inhibition [2] -2.34% | viability increase [3] -3.39% | viability [4] 93.9% | viability [5] 84.7% | inhibition [6] 1.71% | RAM network inhibition [7] 7.1%

COc1cc(C2C3=C(CC(c4ccco4)CC3=O)Nc3ccccc3N2C(C)=O)cc(OC)c1OC (centres undefined)
inactive: growth inhibition [1] -0.74% | growth inhibition [2] 8.4% | viability increase [3] -3.38% | viability [4] 91.8% | viability [5] 89% | inhibition [6] 1.3% | RAM network inhibition [7] 6.7%

c1ccc2[nH]c(SCCN3CCOCC3)nc2c1
inactive: growth inhibition [1] -2.45% | growth inhibition [2] 8.19% | viability increase [3] -1.11% | viability [4] 98.9% | viability [5] 104% | inhibition [6] -0.025% | RAM network inhibition [7] 1.35%

CCCn1c(C2CC(=O)N(c3cc(OC)ccc3OC)C2)nc2ccccc21 (centres undefined)
inactive: growth inhibition [1] -6.39% | growth inhibition [2] -14.7% | viability increase [3] -2.88% | viability [4] 98.4% | viability [5] 94.8% | inhibition [6] 1.6% | RAM network inhibition [7] 5%

CCOC(=O)C1CCCN(C(=O)c2ccc(CS(=O)(=O)c3ccc(C)cc3)o2)C1 (centres undefined)
inactive: growth inhibition [1] -0.315% | growth inhibition [2] -6.29% | viability increase [3] -2.78% | viability [4] 110% | viability [5] 101% | inhibition [6] 1.16% | RAM network inhibition [7] 3.23%

Clc1cccc(CSc2nnc(-c3ccccn3)n2Cc2ccco2)c1
inactive: growth inhibition [1] -8.18% | growth inhibition [2] 21.1% | viability increase [3] -1.98% | viability [4] 71.4% | viability [5] 75.3% | inhibition [6] 1.69% | RAM network inhibition [7] 12.3%

CN1CCc2c(c3ccccc3n2Cc2ccccc2)C1
inactive: growth inhibition [1] -5.23% | growth inhibition [2] -8.68% | viability increase [3] -5.7% | viability [4] 57.9% | viability [5] 63.9% | inhibition [6] 1.27% | RAM network inhibition [7] 5.12%

CCCN(CCC(=O)Nc1ccccc1F)CC1CC1
inactive: growth inhibition [1] -12.8% | growth inhibition [2] -18.1% | viability increase [3] -1.44% | viability [4] 99.1% | viability [5] 95.3% | inhibition [6] 0.64% | RAM network inhibition [7] -0.31%

CCn1cc(C(=O)N2CC(C)CC(C)C2)c(=O)c2cc(S(=O)(=O)N(C)C)ccc21 (centres undefined)
inactive: growth inhibition [1] 4.35% | growth inhibition [2] 6.52% | viability increase [3] -0.18% | viability [4] 103% | viability [5] 101% | inhibition [6] -0.3% | RAM network inhibition [7] 2.78%

CCN(c1cccc(C)c1)c1ncnc2nc[nH]c12
inactive: growth inhibition [1] -4.6% | growth inhibition [2] 15.6% | viability increase [3] -3.73% | viability [4] 103% | viability [5] 95.9% | inhibition [6] 0.95% | RAM network inhibition [7] 0.64%

CCOC(=O)NC(C(F)(F)F)(C(F)(F)F)P(=O)(c1ccccc1)c1ccccc1
inactive: growth inhibition [1] -6.98% | growth inhibition [2] 4.49% | viability increase [3] -0.51% | viability [4] 95% | viability [5] 91.7% | inhibition [6] 0.93% | RAM network inhibition [7] 4.13%

Cn1c(=O)[nH]c(=O)c2c1nc(CN1CCN(c3cccc(Cl)c3)CC1)n2Cc1ccccc1Cl
inactive: growth inhibition [1] -9.22% | growth inhibition [2] -6.86% | viability increase [3] -6.82% | viability [4] 41.1% | viability [5] 32.9% | inhibition [6] 1.39% | RAM network inhibition [7] 4.08%

COc1cc(CC(=O)O)c(C(C)=O)cc1OC
inactive: growth inhibition [1] 0.26% | growth inhibition [2] 0.155% | viability increase [3] -1.29% | viability [4] 100% | viability [5] 102% | inhibition [6] 0.365% | RAM network inhibition [7] -0.36%

CCOC(=O)N1CCN(C(=O)c2ccccc2NC(=O)COc2ccccc2C)CC1
inactive: growth inhibition [1] -9.27% | growth inhibition [2] 3.48% | viability increase [3] -1.77% | viability [4] 86.3% | viability [5] 82.2% | inhibition [6] 1.29% | RAM network inhibition [7] 5.67%

O=C(Nc1ccccc1)C1CC(=O)N(C2CCCCC2)C1 (centres undefined)
inactive: growth inhibition [1] -8.56% | growth inhibition [2] 7.07% | viability increase [3] 1.42% | viability [4] 105% | viability [5] 101% | inhibition [6] 1.58% | RAM network inhibition [7] 3.42%
